Activity calls are given as the source filed them. No cut-off for these calls is given here.
Tests used:
DU-145 = assay: Anti-proliferative activity against human DU145 cells incubated for 48 hrs by SRB assay; format: functional; details: DU-145, 48 h
Outline: (§1)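 SRB assay. Cells in DMEM with 10% FBS were seeded and grown 24 h at 37 °C in CO2. Compounds were diluted from a 10 mM DMSO stock to 1, 5 and 10 µM, with DMSO at most 0.1%, and exposed 48 h. Cells were fixed with 10% TCA for 60 min at 4 °C and stained 20 min at room temperature with 0.4% SRB in 1% acetic acid. Dye was eluted with 10 mM trizma base and absorbance read at 540 nm. Run in triplicate; GI50 given as mean ± SD of three determinations.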

A549 = assay: Anti-proliferative activity against human A549 cells incubated for 48 hrs by SRB assay; format: functional; details: A549, 48 h
MCF7 [1] = assay: Anti-proliferative activity against human MCF7 cells incubated for 48 hrs by SRB assay; format: functional; details: MCF7, 48 h; outline: as §1
HepG2 = assay: Anti-proliferative activity against human HepG2 cells incubated for 48 hrs by SRB assay; format: functional; details: HepG2, 48 h; outline: as §1
MCF7 [2] = assay: Induction of apoptosis in human MCF7 cells assessed as necrotic cells levels at 0.5 uM incubated for 48 hrs by Annexin V-FITC and propidium iodide staining based flow cytometry (reference value: 0.86%); format: functional
MCF7 [3] = assay: Induction of apoptosis in human MCF7 cells assessed as increase in Bax protein levels at 1 uM incubated for 48 hrs by Western blot method; format: functional, cell-based
Outline: (§2)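 MCF-7 cells were treated for 48 h and lysed in ice-cold RIPA buffer with PMSF, aprotinin, leupeptin, pepstatin and NaF. Protein was quantified by Bradford, and 50 µg per lane was run on 12% SDS-PAGE and transferred to PVDF. Membranes were blocked 2 h in TBST with 5% blocking powder, probed with primary antibody overnight and HRP secondary for 1 h at room temperature, then detected by chemiluminescence.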

MCF7 [4] = assay: Induction of apoptosis in human MCF7 cells assessed as increase in p53 protein levels at 1 uM incubated for 48 hrs by Western blot method; format: functional, cell-based; outline: as §2
MCF7 [5] = assay: Induction of apoptosis in human MCF7 cells assessed as late apoptotic cells levels at 0.5 uM incubated for 48 hrs by Annexin V-FITC and propidium iodide staining based flow cytometry (reference value: 3.08%); format: functional
MCF7 [6] = assay: Induction of apoptosis in human MCF7 cells assessed as early apoptotic cells levels at 0.5 uM incubated for 48 hrs by Annexin V-FITC and propidium iodide staining based flow cytometry (reference value: 3.57%); format: functional
MCF7 [7] = assay: Induction of cell cycle arrest in human MCF7 cells assessed as accumulation at sub G1 phase at 1 uM incubated for 48 hrs by propidium iodide staining based flow cytometry (reference value: 2.75%); format: functional
Outline: (§3)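 MCF-7 cells were treated 48 h, harvested, washed in PBS, fixed in ice-cold 70% ethanol and stained with propidium iodide. Phase distribution was measured by flow cytometry and compared with untreated cells.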

MCF7 [8] = assay: Induction of cell cycle arrest in human MCF7 cells assessed as accumulation at sub G1 phase at 0.5 uM incubated for 48 hrs by propidium iodide staining based flow cytometry (reference value: 2.75%); format: functional; outline: as §3
MCF7 [9] = assay: Induction of apoptosis in human MCF7 cells assessed as late apoptotic cells levels at 1 uM incubated for 48 hrs by Annexin V-FITC and propidium iodide staining based flow cytometry (reference value: 3.08%); format: functional
MCF7 [10] = assay: Induction of apoptosis in human MCF7 cells assessed as reduction in Bcl2 protein levels at 1 uM incubated for 48 hrs by Western blot method; format: functional, cell-based; outline: as §2
MCF7 [11] = assay: Induction of cell cycle arrest in human MCF7 cells assessed as accumulation at G2/M phase at 0.5 uM incubated for 48 hrs by propidium iodide staining based flow cytometry (reference value: 11.98%); format: functional; outline: as §3
MCF7 [12] = assay: Induction of apoptosis in human MCF7 cells assessed as induction of caspase-9 activity at 1 uM incubated for 48 hrs by ELISA method relative to control; format: functional
Outline: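 MCF-7 cells were treated for 48 h, pelleted, washed in PBS and lysed for 15 min. After centrifugation at 20,000 rpm for 15 min, caspase-9 activity in the supernatant was measured with a kit ELISA and expressed relative to untreated control. Mean ± SD of two experiments run in triplicate.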

MCF7 [13] = assay: Induction of ROS generation in human MCF7 cells at 1 uM incubated for 48 hrs by DCFDA dye based flow cytometry (reference value: 1.2%); format: functional
MCF7 [14] = assay: Induction of cell cycle arrest in human MCF7 cells assessed as accumulation at S phase at 1 uM incubated for 48 hrs by propidium iodide staining based flow cytometry (reference value: 0.99%); format: functional; outline: as §3
MCF7 [15] = assay: Reduction in mitochondrial membrane potential in human MCF7 cells at 0.5 and 1 uM incubated for 48 hrs by JC1 dye staining based flow cytometry; format: functional, cell-based
Outline: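 MCF-7 cells (1 × 10^6 per well) in six-well plates were treated 48 h, trypsinized, washed in PBS and stained with 5 µg/mL JC-1 for 15 min at 37 °C. Cells were rinsed three times, resuspended in prewarmed medium and analysed by flow cytometry in the FL1 and FL2 channels.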

MCF7 [16] = assay: Induction of cell cycle arrest in human MCF7 cells assessed as accumulation at S phase at 0.5 uM incubated for 48 hrs by propidium iodide staining based flow cytometry (reference value: 0.99%); format: functional; outline: as §3
MCF7 [17] = assay: Induction of cell cycle arrest in human MCF7 cells assessed as accumulation at G2/M phase at 1 uM incubated for 48 hrs by propidium iodide staining based flow cytometry (reference value: 11.98%); format: functional; outline: as §3
MCF7 [18] = assay: Induction of apoptosis in human MCF7 cells assessed as increase in p21 protein levels at 1 uM incubated for 48 hrs by Western blot method; format: functional, cell-based; outline: as §2
MCF7 [19] = assay: Induction of apoptosis in human MCF7 cells assessed as viable cells levels at 1 uM incubated for 48 hrs by Annexin V-FITC and propidium iodide staining based flow cytometry (reference value: 92.5%); format: functional
MCF7 [20] = assay: Induction of cell cycle arrest in human MCF7 cells assessed as accumulation at G0/G1 phase at 1 uM incubated for 48 hrs by propidium iodide staining based flow cytometry (reference value: 77.79%); format: functional; outline: as §3
MCF7 [21] = assay: Induction of ROS generation in human MCF7 cells at 0.5 uM incubated for 48 hrs by DCFDA dye based flow cytometry (reference value: 1.2%); format: functional
MCF7 [22] = assay: Induction of apoptosis in human MCF7 cells assessed as early apoptotic cells levels at 1 uM incubated for 48 hrs by Annexin V-FITC and propidium iodide staining based flow cytometry (reference value: 3.57%); format: functional
MCF7 [23] = assay: Induction of cell cycle arrest in human MCF7 cells assessed as accumulation at G0/G1 phase at 0.5 uM incubated for 48 hrs by propidium iodide staining based flow cytometry (reference value: 77.79%); format: functional; outline: as §3
MCF7 [24] = assay: Induction of apoptosis in human MCF7 cells assessed as viable cells levels at 0.5 uM incubated for 48 hrs by Annexin V-FITC and propidium iodide staining based flow cytometry (reference value: 92.5%); format: functional
MCF7 [25] = assay: Induction of apoptosis in human MCF7 cells assessed as necrotic cells levels at 1 uM incubated for 48 hrs by Annexin V-FITC and propidium iodide staining based flow cytometry (reference value: 0.86%); format: functional
MCF7 [26] = assay: Induction of apoptosis in human MCF7 cells assessed as increase in p27 protein levels at 1 uM incubated for 48 hrs by Western blot method; format: functional, cell-based; outline: as §2

SMILES: CC/C(=C(\c1ccccc1)c1ccc(OCCN(C)C)cc1)c1ccccc1 [TAMOXIFEN]
- GI50 (DU-145): 19.3 µM
- GI50 (A549): 24.4 µM
- GI50 (MCF7 [1]): 8 µM

SMILES: CN1C(=O)C(c2cccc3ccccc23)=C(c2ccccc2)C12C=CC(=O)C=C2
- GI50 (HepG2): 6.12 µM
- GI50 (DU-145): 6.3 µM
- GI50 (A549): 17.3 µM
- GI50 (MCF7 [1]): 2.4 µM

SMILES: CN1C(=O)C(c2ccc(C=O)s2)=C(c2ccccc2)C12C=CC(=O)C=C2
- GI50 (HepG2): 13.9 µM
- GI50 (DU-145): 8.2 µM
- GI50 (A549): 16.6 µM
- GI50 (MCF7 [1]): 3.6 µM

SMILES: CN1C(=O)C(c2ccc(C#N)cc2)=C(c2ccccc2)C12C=CC(=O)C=C2
- GI50 (HepG2): 16.6 µM
- GI50 (DU-145): 11.6 µM
- GI50 (A549): 25.4 µM
- GI50 (MCF7 [1]): 13.6 µM

SMILES: COC(=O)/C=C/C1=C(c2ccccc2)C2(C=CC(=O)C=C2)OC1=O
- GI50 (HepG2): 6.3 µM
- GI50 (DU-145): 4.3 µM
- GI50 (A549): 7.8 µM
- GI50 (MCF7 [1]): 1.2 µM

SMILES: COc1ccc(F)cc1C1=C(c2ccccc2)C2(C=CC(=O)C=C2)OC1=O
- GI50 (HepG2): 1.4 µM
- Activity (MCF7 [2]): 1.69%
- Activity (MCF7 [3]): Active
- Activity (MCF7 [4]): Active
- Activity (MCF7 [5]): 7.25%
- Activity (MCF7 [6]): 4.22%
- Activity (MCF7 [7]): 3.25%
- Activity (MCF7 [8]): 2.89%
- Activity (MCF7 [9]): 24.21%
- Activity (MCF7 [10]): Active
- Activity (MCF7 [11]): 9.63%
- fold change (FC) (MCF7 [12]): 2
- GI50 (DU-145): 0.9 µM
- GI50 (A549): 4.6 µM
- Activity (MCF7 [13]): 57.4%
- Activity (MCF7 [14]): 1.3%
- inhibition (MCF7 [15]): Active
- GI50 (MCF7 [1]): 1 µM
- Activity (MCF7 [16]): 1.12%
- Activity (MCF7 [17]): 2.2%
- Activity (MCF7 [18]): Active
- Activity (MCF7 [19]): 64.39%
- Activity (MCF7 [20]): 88.42%
- Activity (MCF7 [21]): 16.2%
- Activity (MCF7 [22]): 6.64%
- Activity (MCF7 [23]): 81.44%
- Activity (MCF7 [24]): 86.85%
- Activity (MCF7 [25]): 4.77%
- Activity (MCF7 [26]): Active

SMILES: Cc1ccc(C2=C(c3ccccc3)C3(C=CC(=O)C=C3)N(C)C2=O)cc1Cl
- GI50 (HepG2): 10.4 µM
- GI50 (DU-145): 12.1 µM
- GI50 (A549): 21.1 µM
- GI50 (MCF7 [1]): 7.4 µM

SMILES: CN1C(=O)C(c2ccccc2)=C(c2ccccc2)C12C=CC(=O)C=C2
- GI50 (HepG2): 9.2 µM
- GI50 (DU-145): 15.5 µM
- GI50 (A549): 22.5 µM
- GI50 (MCF7 [1]): 8.2 µM

SMILES: O=C1C=CC2(C=C1)OC(=O)C(c1ccc([N+](=O)[O-])cc1)=C2c1ccccc1
- GI50 (HepG2): 1.5 µM
- Activity (MCF7 [2]): 1.96%
- Activity (MCF7 [3]): Active
- Activity (MCF7 [4]): Active
- Activity (MCF7 [5]): 6.76%
- Activity (MCF7 [6]): 5.87%
- Activity (MCF7 [7]): 3.69%
- Activity (MCF7 [8]): 4.38%
- Activity (MCF7 [9]): 28.87%
- Activity (MCF7 [10]): Active
- Activity (MCF7 [11]): 3.35%
- fold change (FC) (MCF7 [12]): 2
- GI50 (DU-145): 1.9 µM
- GI50 (A549): 4 µM
- Activity (MCF7 [13]): 78.5%
- Activity (MCF7 [14]): 1.75%
- inhibition (MCF7 [15]): Active
- GI50 (MCF7 [1]): 1 µM
- Activity (MCF7 [16]): 0.34%
- Activity (MCF7 [17]): 0.76%
- Activity (MCF7 [18]): Active
- Activity (MCF7 [19]): 57.24%
- Activity (MCF7 [20]): 89.15%
- Activity (MCF7 [21]): 30.4%
- Activity (MCF7 [22]): 10.13%
- Activity (MCF7 [23]): 84.21%
- Activity (MCF7 [24]): 85.41%
- Activity (MCF7 [25]): 3.77%
- Activity (MCF7 [26]): Active

SMILES: CN1C(=O)C(c2ccc(CO)cc2)=C(c2ccccc2)C12C=CC(=O)C=C2
- GI50 (HepG2): 7.7 µM
- GI50 (DU-145): 11.5 µM
- GI50 (A549): 13.6 µM
- GI50 (MCF7 [1]): 7.6 µM

SMILES: O=C1C=CC2(C=C1)OC(=O)C(c1ccc(CO)cc1)=C2c1ccccc1
- GI50 (HepG2): 3.3 µM
- GI50 (DU-145): 2.4 µM
- GI50 (A549): 8.1 µM
- GI50 (MCF7 [1]): 1.7 µM

SMILES: O=C1C=CC2(C=C1)OC(=O)C(c1ccc(C(=O)O)cc1)=C2c1ccccc1
- GI50 (HepG2): 6.3 µM
- GI50 (DU-145): 4.8 µM
- GI50 (A549): 6.3 µM
- GI50 (MCF7 [1]): 3.5 µM

— ChEMBL document CHEMBL3608272, “Design, synthesis and anticancer properties of novel oxa/azaspiro[4,5]trienones as potent apoptosis inducers through mitochondrial disruption” (2015)
